FGF22 binding: binders of human FGF22 protein, primary screen, FGF22 synaptogenesis inhibitor project, biophysical, thermal shift, single point; activity (Tm shift, normalised), % at 9.99 µM; actives 1.5% (n = 340,000); recombinant FGF22 thermal shift, SYPRO orange fluorescence; percent of sucrose octasulfate shift, DMSO zero; Fibroblast growth factor 22 (Homo sapiens), Q9HCT0;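 active means mean Tm shift, scaled 0 neutral to 100 positive control, at about 1.3% or above, every replicate too, limit read from the data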
Target sequence (Q9HCT0 whole entry, looked up): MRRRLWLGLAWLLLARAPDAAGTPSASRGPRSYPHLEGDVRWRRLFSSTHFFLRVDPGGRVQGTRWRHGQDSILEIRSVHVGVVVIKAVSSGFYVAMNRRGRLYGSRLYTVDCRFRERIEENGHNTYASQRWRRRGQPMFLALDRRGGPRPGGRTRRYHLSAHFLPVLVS
EWS-Fli inh: EWS/Fli-driven NR0B1 reporter inhibitors, primary screen, A673 cells, NR0B1 luciferase, luminescence, MLPCN library; viability-normalised; actives 0.67% (n = 350,000); inhibition, % at 12.6 µM;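 active means mean inhibition of at least 50% after viability correction, with every replicate also passing that limit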;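 further: firefly luciferase signal divided by Alamar Blue viability fluorescence both relative to DMSO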
FN deposition inh: inhibitors of fibronectin matrix deposition, primary screen, AH1F cells, Alexa488-fibronectin fluorescence, plate reader; AH1F fibroblasts, overnight; inhibition, % at 12.6 µM; actives 0.086% (n = 350,000);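 active means mean inhibition across replicates of 30% or more, regardless of how many single replicates reach that level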
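Test system: AH1F fibroblast monolayer depositing Alexa488-labelled fibronectin into matrix. Input: 10000 cells per well. Technique: fluorescence, ex 485 nm, em 525 nm. Buffer or medium: DMEM plus 2% serum, read in PBS. Timing: 1 h cell adhesion before compound, then overnight fibronectin incubation. Compound: single dose, pinned. Read-out basis: inhibition from reduced deposited-fibronectin fluorescence.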
PGC1a acetyl inh: inhibitors of PGC1a acetylation signal, primary screen, cell-based, U2OS, AlphaScreen, inhibitor mode | actives 0.17% (n = 350,000) | inhibition, % at 15.6 µM | AlphaScreen anti-acetyl-lysine; with virally co-expressed GCN5 acetyltransferase;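 active means every replicate shows inhibition of at least 40%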
PAX8 reporter: inhibitors of PAX8-driven TPO luciferase reporter, primary screen, RMG-I cells, single concentration. actives 1.2% (n = 360,000). SteadyGlo, 24 h. inhibition, % at 12.6 µM. AID 652154, 2013;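 active means mean replicate inhibition at least 60% with every replicate also reaching 60%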;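 further: luciferase light reporting Pax8 driven TPO promoter activity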
HIV Env fusion: inhibitors of HIV-1 Env-driven cell-cell fusion, primary screen, HeLa-JRFL effector, CEM21 target cells, luciferase; inhibition, % at 12.3 µM; actives 1.1% (n = 360,000);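 active means mean replicate inhibition score of at least 50 and every replicate individually at or above 50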
Numbers stand for hits; . = inactive; ? = inconclusive; / = no result shown; ! = not confirmed by another sample. The list is not random: actives were taken first. Their share in the collection is about 3.1%.

SMILES | FGF22 binding | EWS-Fli inh | FN deposition inh | PGC1a acetyl inh | PAX8 reporter | HIV Env fusion
COc1ccc(/C=C/c2c(-c3ccc(OC)cc3)oc3ccccc23)cc1 | . | . | . | . | . | 56
CCCc1cn(CC[C@H]2CC[C@@H](NC(=O)C3CCCC3)[C@H](CO)O2)nn1 | . | . | . | . | . | .
Cc1ccc(S(=O)(=O)N(C)C[C@H]2OCCCC[C@H](C)Oc3ccc(NS(=O)(=O)c4cccs4)cc3C(=O)N([C@H](C)CO)C[C@@H]2C)cc1 | . | . | . | . | 72 | .
CN(C)C(=O)c1ccc(-c2ccc([C@@H]3[C@@H](C#N)N(C(=O)Cc4ccccn4)[C@H]3CO)cc2)cc1 | . | . | . | . | . | .
COC(=O)c1c(CC[C@@H](CO)NC(=O)N[C@H](Cc2ccccc2)Cn2cc(-c3ccccn3)nn2)oc(C(C)=O)c1C(=O)OC | . | . | / | . | . | .
O=C1CN(Cc2ccc(F)cc2)C[C@@H]2[C@@H](c3ccc(Br)cc3)[C@@H](CO)N12 | / | . | / | . | 73 | /
COc1cc2ncnc(NCc3ccco3)c2cc1OC | . | . | . | . | . | .
CCOC(=O)Nc1ccc2c(c1)N(C(=O)CCN(CC)CC)c1ccccc1CC2 | . | . | . | / | . | .
COc1ccc(CN(C)C[C@@H]2Oc3ccc(NC(=O)C4CCCCC4)cc3C(=O)N([C@@H](C)CO)C[C@@H]2C)cc1 | . | . | / | . | . | .
O=C(C[C@H]1C=C[C@H](NC(=O)CCN2CCCCC2)[C@H](CO)O1)Nc1nccs1 | . | . | . | . | . | .
CC(C)CC(NC(=O)OC(C)(C)C)c1cn([C@@H](CCCCNC(=O)OC(C)(C)C)C(=O)N2CCN(C(=O)OC(C)(C)C)CC2)nn1 (stereo partly specified) | / | . | . | . | . | .
C=CCNS(=O)(=O)c1cccc2cc(C(=O)O)c(O)cc12 | / | / | . | 95 | . | .
C[C@@H]1CN([C@H](C)CO)C(=O)c2cc(NC(=O)Nc3ccccc3)ccc2O[C@@H](C)CCCCO[C@H]1CN(C)Cc1ccc(Cl)c(Cl)c1 | . | . | . | . | 104.4 | ?
O=C(Nc1ccc(C(F)(F)F)cc1)c1csc(-c2ccncc2)n1 | 43.1 | . | . | . | . | .
C[C@@H]1CN([C@@H](C)CO)C(=O)Cc2cc(NS(=O)(=O)c3ccc(Cl)cc3)ccc2O[C@H]1CN(C)S(=O)(=O)c1cccs1 | . | . | / | . | / | .
COc1cc(NC(=O)c2cccc([N+](=O)[O-])c2)ccc1NC(=O)c1ccco1 | 44 | . | . | / | . | .
O=C(N/N=C/c1ccc([N+](=O)[O-])s1)c1cccc(Br)c1 | / | / | / | / | / | 66
COc1ccc(CN(C)C[C@@H]2Oc3c(NS(=O)(=O)c4ccc(F)cc4)cccc3C(=O)N([C@@H](C)CO)C[C@@H]2C)cc1 | . | . | / | . | . | /
Cc1ccc(S(=O)(=O)N(C)C[C@H]2OCCCC[C@H](C)Oc3ccc(NS(=O)(=O)c4ccccc4)cc3C(=O)N([C@@H](C)CO)C[C@@H]2C)cc1 | . | . | / | . | . | .
Cn1cc(/C=C(\C(=O)O)C(C(=O)O)=C2CCCCC2)c2ccccc21 | . | . | . | . | 95 | .
CCOC(=O)[C@@H]1[C@H]2COc3cc(OC)ccc3[C@@H]2N2C(=O)N(c3ccc(F)cc3)C(=O)[C@]12C | 44 | . | . | / | . | /
Cc1ccc(S(=O)(=O)Nc2cccc3c2O[C@@H](CN(C)C)[C@@H](C)CN([C@H](C)CO)C3=O)cc1 | . | . | . | . | . | .
C[C@H]1CN([C@@H](C)CO)S(=O)(=O)c2ccc(/C=C/c3ccccc3)cc2O[C@H]1CN(C)C(=O)NC1CCCCC1 | . | . | . | . | 70! | .
C[C@@H]1CCCCO[C@@H](CN(C)C(=O)CCCN(C)C)[C@H](C)CN([C@@H](C)CO)C(=O)c2cc(NS(=O)(=O)c3ccc(Cl)cc3)ccc2O1 | . | . | . | . | . | .
CCn1c(SCC(=O)NCC2CCCO2)nc2c([nH]c3ccccc32)c1=O (stereo unspecified) | . | / | . | / | . | .

Assay outcomes as filed in PubChem BioAssay.
